# Laboratory results: ChEMBL document CHEMBL4689842, “EUbOPEN Chemogenomics Library wave 1” (2021)
# System: Fibroblast
# Test: Multiplex assay against human fibroblast
# Format: toxicity, cell-based
# Procedure, shortened: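 At seeding, live cells were stained with Hoechst33342, BioTracker Green Microtubule Cytoskeleton Dye, MitoTracker Red and Annexin V Alexa Fluor 680. After compound addition they were imaged on a CQ1 microscope at 37°C and 5% CO2, and CellPathfinder machine-learning gating sorted them into Hoechst high-intensity objects or normal cells, with normal cells further split into healthy, pyknosed or fragmented nuclei and pyknosed cells into mitotic or apoptotic. Tubulin, mitochondrial-mass and membrane-permeability phenotypes are given as per cents of cells with healthy nuclei.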
# [1] = 12 h, 1 µM, compound concentration 1 uM, replicate 1
# [2] = 12 h, 1 µM, compound concentration 1 uM, replicate 2
# [3] = 12 h, 10 µM, compound concentration 10 uM, replicate 1
# [4] = 12 h, 10 µM, compound concentration 10 uM, replicate 2
# [5] = 24 h, 1 µM, compound concentration 1 uM, replicate 1
# [6] = 24 h, 1 µM, compound concentration 1 uM, replicate 2
# [7] = 24 h, 10 µM, compound concentration 10 uM, replicate 1
# [8] = 24 h, 10 µM, compound concentration 10 uM, replicate 2
# [9] = 48 h, 1 µM, compound concentration 1 uM, replicate 1
# [10] = 48 h, 1 µM, compound concentration 1 uM, replicate 2
# [11] = 48 h, 10 µM, compound concentration 10 uM, replicate 1
# [12] = 48 h, 10 µM, compound concentration 10 uM, replicate 2
structure (smiles),measurement,setting,value
CCCSc1nc(N[C@@H]2C[C@H]2c2ccc(F)c(F)c2)c2nnn([C@@H]3C[C@H](OCCO)[C@@H](O)[C@H]3O)c2n1 [TICAGRELOR],Population Apoptotic (%),[1],55%
same,Population Fragmented Nuclei (%),[1],17%
same,Population Healthy Nuclei (%),[1],48%
same,Population Hoechst High Intensity Objects (%),[1],9%
same,Population Membrane Permeable-Phenotype (%),[1],21%
same,Population Mitochondria Different-Phenotype (%),[1],5%
same,Population Mitotic Cells (%),[1],44%
same,Population Normal (%),[1],90%
same,Population Pyknosed Nuclei (%),[1],33%
same,Population Tubulin-Different-Phenotype (%),[1],46%
same,Total Cell Count,[1],179
same,Population Apoptotic (%),[2],66%
same,Population Fragmented Nuclei (%),[2],1%
same,Population Healthy Nuclei (%),[2],93%
same,Population Hoechst High Intensity Objects (%),[2],5%
same,Population Membrane Permeable-Phenotype (%),[2],5%
same,Population Mitochondria Different-Phenotype (%),[2],18%
same,Population Mitotic Cells (%),[2],33%
same,Population Normal (%),[2],94%
same,Population Pyknosed Nuclei (%),[2],4%
same,Population Tubulin-Different-Phenotype (%),[2],13%
same,Total Cell Count,[2],82
same,Population Apoptotic (%),[3],56%
same,Population Fragmented Nuclei (%),[3],29%
same,Population Healthy Nuclei (%),[3],27%
same,Population Hoechst High Intensity Objects (%),[3],12%
same,Population Membrane Permeable-Phenotype (%),[3],12%
same,Population Mitochondria Different-Phenotype (%),[3],78%
same,Population Mitotic Cells (%),[3],43%
same,Population Normal (%),[3],87%
same,Population Pyknosed Nuclei (%),[3],43%
same,Population Tubulin-Different-Phenotype (%),[3],90%
same,Total Cell Count,[3],139
same,Population Apoptotic (%),[4],75%
same,Population Fragmented Nuclei (%),[4],7%
same,Population Healthy Nuclei (%),[4],79%
same,Population Hoechst High Intensity Objects (%),[4],11%
same,Population Membrane Permeable-Phenotype (%),[4],43%
same,Population Mitochondria Different-Phenotype (%),[4],98%
same,Population Mitotic Cells (%),[4],25%
same,Population Normal (%),[4],88%
same,Population Pyknosed Nuclei (%),[4],12%
same,Population Tubulin-Different-Phenotype (%),[4],96%
same,Total Cell Count,[4],67
same,Population Apoptotic (%),[5],43%
same,Population Fragmented Nuclei (%),[5],18%
same,Population Healthy Nuclei (%),[5],62%
same,Population Hoechst High Intensity Objects (%),[5],9%
same,Population Membrane Permeable-Phenotype (%),[5],26%
same,Population Mitochondria Different-Phenotype (%),[5],12%
same,Population Mitotic Cells (%),[5],56%
same,Population Normal (%),[5],90%
same,Population Pyknosed Nuclei (%),[5],19%
same,Population Tubulin-Different-Phenotype (%),[5],50%
same,Total Cell Count,[5],172
same,Population Apoptotic (%),[6],57%
same,Population Fragmented Nuclei (%),[6],3%
same,Population Healthy Nuclei (%),[6],87%
same,Population Hoechst High Intensity Objects (%),[6],2%
same,Population Membrane Permeable-Phenotype (%),[6],4%
same,Population Mitochondria Different-Phenotype (%),[6],20%
same,Population Mitotic Cells (%),[6],42%
same,Population Normal (%),[6],97%
same,Population Pyknosed Nuclei (%),[6],8%
same,Population Tubulin-Different-Phenotype (%),[6],11%
same,Total Cell Count,[6],81
same,Population Apoptotic (%),[7],55%
same,Population Fragmented Nuclei (%),[7],27%
same,Population Healthy Nuclei (%),[7],33%
same,Population Hoechst High Intensity Objects (%),[7],16%
same,Population Membrane Permeable-Phenotype (%),[7],18%
same,Population Mitochondria Different-Phenotype (%),[7],67%
same,Population Mitotic Cells (%),[7],44%
same,Population Normal (%),[7],83%
same,Population Pyknosed Nuclei (%),[7],38%
same,Population Tubulin-Different-Phenotype (%),[7],94%
same,Total Cell Count,[7],133
same,Population Apoptotic (%),[8],83%
same,Population Fragmented Nuclei (%),[8],7%
same,Population Healthy Nuclei (%),[8],73%
same,Population Hoechst High Intensity Objects (%),[8],8%
same,Population Membrane Permeable-Phenotype (%),[8],65%
same,Population Mitochondria Different-Phenotype (%),[8],97%
same,Population Mitotic Cells (%),[8],16%
same,Population Normal (%),[8],91%
same,Population Pyknosed Nuclei (%),[8],19%
same,Population Tubulin-Different-Phenotype (%),[8],97%
same,Total Cell Count,[8],80
same,Population Apoptotic (%),[9],44%
same,Population Fragmented Nuclei (%),[9],25%
same,Population Healthy Nuclei (%),[9],55%
same,Population Hoechst High Intensity Objects (%),[9],9%
same,Population Membrane Permeable-Phenotype (%),[9],16%
same,Population Mitochondria Different-Phenotype (%),[9],5%
same,Population Mitotic Cells (%),[9],55%
same,Population Normal (%),[9],90%
same,Population Pyknosed Nuclei (%),[9],19%
same,Population Tubulin-Different-Phenotype (%),[9],36%
same,Total Cell Count,[9],167
same,Population Apoptotic (%),[10],66%
same,Population Fragmented Nuclei (%),[10],27%
same,Population Healthy Nuclei (%),[10],68%
same,Population Hoechst High Intensity Objects (%),[10],10%
same,Population Membrane Permeable-Phenotype (%),[10],18%
same,Population Mitochondria Different-Phenotype (%),[10],3%
same,Population Mitotic Cells (%),[10],33%
same,Population Normal (%),[10],89%
same,Population Pyknosed Nuclei (%),[10],3%
same,Population Tubulin-Different-Phenotype (%),[10],57%
same,Total Cell Count,[10],88
same,Population Apoptotic (%),[11],69%
same,Population Fragmented Nuclei (%),[11],50%
same,Population Healthy Nuclei (%),[11],31%
same,Population Hoechst High Intensity Objects (%),[11],20%
same,Population Membrane Permeable-Phenotype (%),[11],22%
same,Population Mitochondria Different-Phenotype (%),[11],62%
same,Population Mitotic Cells (%),[11],30%
same,Population Normal (%),[11],79%
same,Population Pyknosed Nuclei (%),[11],18%
same,Population Tubulin-Different-Phenotype (%),[11],90%
same,Total Cell Count,[11],159
same,Population Apoptotic (%),[12],75%
same,Population Fragmented Nuclei (%),[12],32%
same,Population Healthy Nuclei (%),[12],61%
same,Population Hoechst High Intensity Objects (%),[12],5%
same,Population Membrane Permeable-Phenotype (%),[12],2%
same,Population Mitochondria Different-Phenotype (%),[12],84%
same,Population Mitotic Cells (%),[12],25%
same,Population Normal (%),[12],94%
same,Population Pyknosed Nuclei (%),[12],6%
same,Population Tubulin-Different-Phenotype (%),[12],92%
same,Total Cell Count,[12],135
